Hits are enriched below; roughly 3.5% of the tested compounds scored in any of these assays.
RGS4 block: inhibitors of human RGS4 | B-score at 10 µM | P49798 | 0.45% of 310,000 active | HEK293 M3R/RGS4 inducible, Fluo-4 calcium flux; stronger effect = higher value; triggered by carbachol at its EC20;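 active = B-score, a plate-corrected calcium signal, over three deviations above library mean, with baseline fluorescence within five deviations of library mean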;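 also: RGS4 expression induced by doxycycline in cells with stable M3 receptor; B-score is computed from the integrated fluorescence ratio over baseline after carbachol; higher B-score means a larger calcium signal and so more RGS4 inhibition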
Target sequence (P49798 whole entry, looked up): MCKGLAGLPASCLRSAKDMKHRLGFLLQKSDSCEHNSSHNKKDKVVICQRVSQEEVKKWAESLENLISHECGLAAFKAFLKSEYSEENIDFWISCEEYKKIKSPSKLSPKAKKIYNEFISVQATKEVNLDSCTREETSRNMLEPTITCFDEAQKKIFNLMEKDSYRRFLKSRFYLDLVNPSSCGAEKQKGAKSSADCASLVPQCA
MrgX1 ag: human MrgX1 receptor agonism, primary screen | 0.44% of 310,000 active | B-score at 10 µM | MrgX1-HEK293 cells, Fluo-4 calcium fluorescence, agonist mode; stronger effect = higher value;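 active = calcium response B-score plate-corrected fluorescence ratio at least 3 library SD, with starting fluorescence B-score inside 5 SD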
Target sequence (Q96LB2 whole entry, looked up): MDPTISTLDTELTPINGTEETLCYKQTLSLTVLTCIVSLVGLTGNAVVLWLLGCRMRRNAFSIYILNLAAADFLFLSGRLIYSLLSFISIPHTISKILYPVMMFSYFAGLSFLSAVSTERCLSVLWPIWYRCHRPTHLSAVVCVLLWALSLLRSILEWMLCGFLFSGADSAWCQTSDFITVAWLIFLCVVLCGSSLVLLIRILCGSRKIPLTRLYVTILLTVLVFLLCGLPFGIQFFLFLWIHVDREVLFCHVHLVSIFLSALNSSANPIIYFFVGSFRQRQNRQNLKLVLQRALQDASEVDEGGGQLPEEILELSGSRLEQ
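Test system: HEK293 cells stably expressing human MrgX1 receptor; Input: fifteen thousand cells per well; Dosing: compound delivered in addition one of three; Schedule: overnight seeding, then 1 h dark dye loading; Technique: Fluo-4 NW calcium fluorescence; Measure: B-scored fluorescence response ratio; Controls: positive and negative controls per plate.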
MrgX1 PAM: human MrgX1 positive allosteric modulation, primary screen; Q96LB2; MrgX1-HEK293, Fluo-4 calcium flux, FDSS; stronger effect = higher value; B-score at 10 µM; 0.63% of 310,000 active; AID 588675;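 active = plate-corrected calcium response at least 3 library SD above typical, normal starting fluorescence, not activating the receptor alone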;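 also: compound read alongside a low EC10 to EC30 dose of BAM8-22 agonist; peak minus trough fluorescence over baseline measured at the second addition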
RGS4 act: potentiators or activators of RGS4; HEK293 M3R/inducible RGS4, carbachol calcium flux Fluo4; stronger effect = lower value; B-score at 10 µM; 0.92% of 310,000 active; AID 463111;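 active = B-score of the integrated calcium signal more than 4 SD below the library mean, with starting fluorescence not abnormally high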;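 also: negative B-score means reduced calcium response which marks RGS4 activation or potentiation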
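Also added: carbachol at ECmax as muscarinic agonist stimulus; Assay system: HEK293 cells with stable M3R and inducible RGS4; Timing: overnight RGS4 induction, 30 min dye load 37 °C, 20 min compound RT; Measured by: Fluo4-AM (2 µM) calcium-flux fluorescence, kinetic read.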
MrgX1 antagonist: blocks BAM8-22 activation of human MrgX1 receptor | MRGX1-HEK293 calcium flux, Fluo-4, BAM8-22 antagonism; stronger effect = lower value | B-score at 10 µM | Q96LB2 | 1.3% of 310,000 active;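 active = calcium-response B-score plate-corrected more than 3 library SD below zero, starting fluorescence within 5 deviations, no agonist response on first addition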;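 also: peak minus trough fluorescence over baseline after final BAM8-22 challenge near maximal dose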
MrgX1 antag conf: reconfirmed antagonist of human MrgX1 receptor signaling | AID 602420 | remaining BAM8-22 calcium response % of control (stronger effect = lower value), % at 10 µM | 19% of 2,300 active | MrgX1-HEK293, BAM8-22 calcium flux, Fluo-4; stronger effect = lower value | shares compounds with MrgX1 antagonist;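 active = remaining agonist calcium response no higher than 100% minus 3 SD of agonist-only control wells, with starting fluorescence near control levels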;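 also: agonist BAM8-22 given at a near maximal EC90 to ECmax level; peak minus minimum fluorescence divided by baseline after agonist addition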
HEK293 Ca flux: MrgX1 antagonist counter-screen hit in parental HEK293 cells; shares compounds with MrgX1 antagonist; Fluo-4 calcium fluorescence, FDSS; fluorescence ratio F(max-min)/F0 at 10 µM; 2% of 4,000 active; AID 624111;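 active = duplicate-averaged calcium fluorescence ratio at least three times the standard deviation of buffer wells, a nonspecific response in parental cells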
HEK293 Ca counter: counter-screen for MrgX1 allosteric activators: effect in parental HEK293 cells; parental HEK293 calcium flux, Fluo-4 fluorescence ratio; stronger effect = higher value; 0.4% of 4,000 active; fluorescence ratio F(max-min)/F0 at 10 µM; AID 624114; shares compounds with MrgX1 antagonist;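 active = calcium fluorescence ratio, averaged over duplicates, at least 3 SD of the buffer-well ratio, meaning a nonspecific response in receptor-free cells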;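 also: untransfected parental HEK293 lacking MrgX1 used as counterscreen for MrgX1 allosteric activators; fluorescence change taken during the second addition on a kinetic imager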
HEK293 Ca cntr2: activity in parental HEK293 cells lacking MrgX1 receptor; shares compounds with MrgX1 antagonist; Fluo-4 calcium fluorescence (FDSS); stronger effect = higher value; fluorescence ratio F(max-min)/F0 at 10 µM; 8.7% of 4,000 active; AID 624115;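 active = calcium fluorescence ratio at least three times the spread of buffer wells, meaning a non-specific response in parental cells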
Starred values were filed as active, the others as inactive; i = inactive; · = no result given.

SMILES	RGS4 block	MrgX1 ag	MrgX1 PAM	RGS4 act	MrgX1 antagonist	MrgX1 antag conf	HEK293 Ca flux	HEK293 Ca counter	HEK293 Ca cntr2
Cc1cccc(C)c1N(CC(=O)NC1CCCCC1)C(=O)c1csnn1	i	i	i	i	i	·	·	·	·
CN(C)S(=O)(=O)c1cccc(NC(=O)c2ccc(S(=O)(=O)N3CCCCC3)cc2)c1	i	i	i	i	i	·	·	·	·
O=C(CSc1nc2scc(-c3ccccc3)c2c(=O)[nH]1)N1CCOCC1	i	i	i	i	-9.1*	i	i	i	i
CC1CCN(C(=O)Cn2c3ccccc3c3nc4n(c(=O)c32)CCS4)CC1	i	i	i	i	i	·	·	·	·
CC(=O)N1CCN(c2ccc(NC(=O)COc3ccc(Cl)cc3Cl)cc2)CC1	i	i	i	i	-7*	85%*	i	i	i
O=c1cc(NS(=O)(=O)c2ccccc2)nc(SCc2c(Cl)cccc2Cl)[nH]1	i	i	i	i	-5.1*	i	i	i	i
COc1ccc(NC(=O)C(=O)N2N=C3CCCCC3C2(O)C(F)(F)F)cc1 (configuration not stated)	i	i	i	i	i	·	·	·	·
COc1cccc(-c2c(C(=O)N/N=C/c3ccc(C)s3)nnn2-c2nonc2N)c1	i	i	i	i	i	·	·	·	·
O=C(COc1ncnc2sccc12)NC1CCCc2ccccc21 (configuration not stated)	i	i	i	i	-7.4*	80%*	i	i	i
CC(/C=N/n1c(-c2ccc(C)cc2)n[nH]c1=S)=C\c1ccco1	i	i	i	i	i	·	·	·	·
CC(=O)c1ccc(NC(=O)c2cnn3c(C(F)F)cc(C4CC4)nc23)cc1	i	i	i	i	-5*	i	i	i	i
CCOC(=O)c1ccc(NC(=S)NCCc2ccccc2F)cc1	i	i	i	i	-6.2*	67%*	i	i	i
COc1ccc(/C=N/NC(=O)c2ccc[nH]2)cc1	i	i	i	i	i	·	·	·	·
Cc1ccc(S(=O)(=O)N(CC(=O)NC2CC2)c2ccc(C)c(Cl)c2)cc1	i	i	i	i	-5*	i	i	i	i
Cc1cc(C)cc(N(CC(=O)NC2CCCC2)C(=O)CNC(=O)c2cccs2)c1	i	i	i	i	i	·	·	·	·
CCc1ccccc1NC(=O)COc1ccc(C(=S)N2CCCC2)cc1	i	i	i	i	i	·	·	·	·
O=C(Cn1cc2c(n1)CCCC2)N1CCOCC1	i	i	i	i	-5.4*	i	i	i	i
COc1cc2nc(Nc3ccc(F)cc3)nc(N)c2cc1OC	i	i	i	i	-6.1*	66%*	i	i	i
COc1cc2ccccc2cc1C(=O)NCCCN1CCOCC1	i	i	i	i	i	·	·	·	·
Cc1cc2c(cc1S(=O)(=O)N(C)c1ccccc1)n(C)c(=O)n2C	i	i	i	i	i	·	·	·	·
CC1(c2ccccc2)NC(=O)N(CC(=O)Nc2ccc3c(c2)OCO3)C1=O (configuration not stated)	i	i	i	i	i	·	·	·	·
O=[N+]([O-])c1cc2c(c(CSc3nnnn3-c3ccc(O)cc3)c1)OCOC2	i	i	i	i	i	·	·	·	·
O=C(CC(NC(=O)c1ccccc1Cl)c1ccccc1)NC1=NCCS1 (configuration not stated)	i	i	i	i	-6.6*	i	i	i	i
Cc1cccc(N=Cc2[nH]c3ccc(Br)c(Cl)c3c2O)c1	·	i	i	·	-5.9*	i	0.18*	i	i
O=[N+]([O-])c1ccc2nnn(O)c2c1	i	i	i	i	i	·	·	·	·
SMILES	RGS4 block	MrgX1 ag	MrgX1 PAM	RGS4 act	MrgX1 antagonist	MrgX1 antag conf	HEK293 Ca flux	HEK293 Ca counter	HEK293 Ca cntr2
CC(=O)c1sc(NC(=O)COc2ccc(Cl)cc2Cl)nc1C	i	i	i	i	-4.7*	i	i	i	i
CCOc1ccc(OCC)c(S(=O)(=O)n2cnc(C)c2)c1	i	i	i	i	i	·	·	·	·
CCCCOc1ccc(NC(=O)CSc2cccc3cccnc23)cc1	i	i	i	i	-6.7*	i	i	i	i
CC(=O)c1ccc(Nc2cc(C)nc3c(C)cccc23)cc1	i	i	i	i	i	·	·	·	·
COc1ccc(CN2C3CCCC2CC(NC(=O)Nc2cccc(C)c2)C3)cc1 (configuration not stated)	i	i	i	i	-7.9*	72%*	i	i	i
O=C(c1cnc2n(c1=O)CCS2)N1CCc2ccccc21	i	i	i	i	i	·	·	·	·
COC(=O)c1sc(-c2ccc(Cl)cc2)cc1NC(=O)CSCC(=O)O	i	i	i	i	i	·	·	·	·
O=C(CSc1nc2ccccc2s1)NCC1CCCO1 (configuration not stated)	i	i	i	i	-5.9*	i	i	i	i
CCC(=O)Nc1nnc(-c2cccs2)s1	i	i	i	i	-5.1*	i	i	i	i
COc1ccc(-n2nnnc2S(=O)(=O)Cc2ccc(C(=O)O)cc2)cc1	i	i	i	i	-8.2*	i	i	i	i
COc1cc(CNC(=O)c2cc3ccccc3oc2=O)cc(OC)c1OC	i	i	i	i	i	·	·	·	·
Cc1cc2c(NC(=O)Nc3ccc(C(C)(C)C)cc3)cccc2nn1	i	i	i	i	-6.9*	78%*	i	i	i
COc1ccc(CNc2nc3nc(C)c(Cl)c(=O)n3[nH]2)cc1OC	i	i	i	i	-5.9*	i	i	i	i
